Laboratory results taken from ChEMBL document CHEMBL1141179 (J Med Chem, 2005).

Columns and labels:
[1] = target: Somatostatin receptor type 1 (Homo sapiens, UniProt P30872); assay: Inhibition of 125I-[Leu8,D-Trp22,Tyr25]SRIF-28 binding to human somatostatin receptor type 1
Outline: (§1)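 Human sst1 or sst5 receptor stably expressed in CHO-K1 cells. 20 µm cryostat sections of cell membrane pellets were used for receptor autoradiography. IC50 (nM) came from competitive radioligand displacement. Values are mean ± SEM when N ≥ 3; otherwise mean with single values.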

[2] = target: Somatostatin receptor type 2 (Homo sapiens, UniProt P30874); assay: Inhibition of 125I-[Leu8,D-Trp22,Tyr25]SRIF-28 binding to human somatostatin receptor type 2
Outline: (§2)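 Human sst2 or sst3 receptor stably expressed in CCL39 cells. 20 µm cryostat sections of cell membrane pellets were used for autoradiographic binding. IC50 (nM) came from competitive displacement. Values are mean ± SEM when N ≥ 3; otherwise mean with single values.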

[3] = target: Somatostatin receptor type 5 (Homo sapiens, UniProt P35346); assay: Inhibition of 125I-[Leu8,D-Trp22,Tyr25]SRIF-28 binding to human somatostatin receptor type 5; outline: as §1
[4] = target: Somatostatin receptor type 3 (Homo sapiens, UniProt P32745); assay: Inhibition of 125I-[Leu8,D-Trp22,Tyr25]SRIF-28 binding to human somatostatin receptor type 3; outline: as §2
[5] = target: Somatostatin receptor type 4 (Homo sapiens, UniProt P31391); assay: Inhibition of 125I-[Leu8,D-Trp22,Tyr25]SRIF-28 binding to human somatostatin receptor type 4
Sequence of Somatostatin receptor type 4 (P31391 whole entry): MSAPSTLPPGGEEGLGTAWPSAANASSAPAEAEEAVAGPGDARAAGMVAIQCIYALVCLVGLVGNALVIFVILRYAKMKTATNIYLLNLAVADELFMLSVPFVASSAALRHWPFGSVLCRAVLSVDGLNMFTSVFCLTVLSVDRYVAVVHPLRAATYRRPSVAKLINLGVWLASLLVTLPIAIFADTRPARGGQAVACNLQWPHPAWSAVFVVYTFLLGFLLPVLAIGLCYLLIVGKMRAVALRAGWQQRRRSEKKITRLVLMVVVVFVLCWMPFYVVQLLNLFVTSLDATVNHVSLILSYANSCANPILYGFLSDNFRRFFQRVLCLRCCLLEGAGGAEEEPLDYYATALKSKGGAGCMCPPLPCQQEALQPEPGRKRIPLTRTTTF

Sequence of Somatostatin receptor type 3 (P32745 whole entry): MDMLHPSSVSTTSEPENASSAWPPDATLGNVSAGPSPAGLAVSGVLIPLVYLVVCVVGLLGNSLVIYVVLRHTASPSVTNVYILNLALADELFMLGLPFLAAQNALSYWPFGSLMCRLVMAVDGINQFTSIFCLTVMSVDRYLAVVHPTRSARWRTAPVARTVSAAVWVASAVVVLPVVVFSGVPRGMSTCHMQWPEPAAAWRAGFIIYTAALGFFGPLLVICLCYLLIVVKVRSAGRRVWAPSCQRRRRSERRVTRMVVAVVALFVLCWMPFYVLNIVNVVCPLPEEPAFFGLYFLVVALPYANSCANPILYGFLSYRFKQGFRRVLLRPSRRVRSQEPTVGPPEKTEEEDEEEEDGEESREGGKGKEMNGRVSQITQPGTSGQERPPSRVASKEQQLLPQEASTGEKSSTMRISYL
Sequence of Somatostatin receptor type 2 (P30874 whole entry): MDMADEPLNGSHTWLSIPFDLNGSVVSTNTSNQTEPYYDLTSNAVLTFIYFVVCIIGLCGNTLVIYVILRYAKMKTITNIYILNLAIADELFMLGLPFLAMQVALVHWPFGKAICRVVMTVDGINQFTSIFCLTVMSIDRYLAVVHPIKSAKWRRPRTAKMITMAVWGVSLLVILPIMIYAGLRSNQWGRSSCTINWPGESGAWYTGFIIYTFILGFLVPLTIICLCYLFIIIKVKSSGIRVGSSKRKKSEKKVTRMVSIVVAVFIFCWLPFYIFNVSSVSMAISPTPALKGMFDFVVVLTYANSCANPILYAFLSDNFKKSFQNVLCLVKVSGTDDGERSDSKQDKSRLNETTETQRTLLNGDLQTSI
Sequence of Somatostatin receptor type 1 (P30872 whole entry): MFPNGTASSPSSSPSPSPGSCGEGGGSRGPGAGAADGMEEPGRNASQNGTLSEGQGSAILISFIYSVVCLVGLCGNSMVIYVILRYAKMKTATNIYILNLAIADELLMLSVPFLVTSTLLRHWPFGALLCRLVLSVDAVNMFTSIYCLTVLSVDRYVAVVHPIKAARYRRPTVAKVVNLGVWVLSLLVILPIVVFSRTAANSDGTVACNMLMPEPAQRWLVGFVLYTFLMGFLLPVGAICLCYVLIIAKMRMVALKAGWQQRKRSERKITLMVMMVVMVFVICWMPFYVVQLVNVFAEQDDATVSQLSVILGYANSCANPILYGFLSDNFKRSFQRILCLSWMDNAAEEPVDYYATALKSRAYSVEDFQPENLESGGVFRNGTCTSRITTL
Sequence of Somatostatin receptor type 5 (P35346 whole entry): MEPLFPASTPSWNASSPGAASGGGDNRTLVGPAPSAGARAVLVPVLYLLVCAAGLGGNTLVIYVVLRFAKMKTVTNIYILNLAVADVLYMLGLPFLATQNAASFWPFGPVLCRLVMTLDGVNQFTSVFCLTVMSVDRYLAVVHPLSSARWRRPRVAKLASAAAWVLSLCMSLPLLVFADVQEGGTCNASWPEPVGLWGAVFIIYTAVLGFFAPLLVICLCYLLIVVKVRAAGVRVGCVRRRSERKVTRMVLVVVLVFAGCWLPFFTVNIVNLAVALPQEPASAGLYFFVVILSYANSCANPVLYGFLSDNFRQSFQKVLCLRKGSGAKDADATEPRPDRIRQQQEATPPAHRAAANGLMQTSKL

Row | IC50 [1] | IC50 [2] | IC50 [3] | IC50 [4] | IC50 [5] | Compound
1 | 204 nM | > 1000 nM | > 1000 nM | 772 nM | > 1000 nM | CC(C)NCc1ccc(C[C@@H]2NC(=O)[C@@H](Cc3c[nH]c4ccccc34)NC(=O)[C@@H]3CCC(=O)NCCCCCC[C@@H](NC(=O)[C@H](Cc4ccccc4)NC(=O)[C@H]([C@@H](C)O)NC2=O)C(=O)N[C@@H](CO)C(=O)N[C@H](C(=O)O)CSSC[C@H](NC(=O)[C@@H](N)Cc2ccc(O)cc2)C(=O)N[C@@H](CCCCN)C(=O)N[C@@H](Cc2ccccc2)C(=O)N3)cc1
2 | 5.3 nM | 15 nM | 13 nM | 39 nM | 0.6 nM | C[C@@H](O)[C@@H]1NC(=O)[C@H](CCCCN)NC(=O)[C@@H](Cc2c[nH]c3ccccc23)NC(=O)[C@H](Cc2ccccc2)NC(=O)[C@H](Cc2ccccc2)NC(=O)[C@H](CCCCN)NC(=O)[C@@H](N)CSSC[C@@H](C(=O)O)NC(=O)[C@H](Cc2ccccc2)NC1=O
3 | > 1000 nM | > 1000 nM | > 1000 nM | > 1000 nM | > 1000 nM | CC(C)NCc1ccc(C[C@@H]2NC(=O)[C@@H](Cc3c[nH]c4ccccc34)NC(=O)[C@@H]3CCC(=O)NCCCC[C@H](NC(=O)[C@H]([C@@H](C)O)NC2=O)C(=O)N[C@@H]([C@@H](C)O)C(=O)N[C@@H](CO)C(=O)N[C@H](C(=O)O)CSSC[C@H](NC(=O)[C@@H](N)Cc2ccc(O)cc2)C(=O)N[C@@H](CCCCN)C(=O)N[C@@H](Cc2ccccc2)C(=O)N3)cc1
4 | 197 nM | 1.9 nM | 43 nM | 52 nM | 1 nM | C[C@@H](O)[C@@H]1NC(=O)[C@H](Cc2ccccc2)NC(=O)[C@H]([C@@H](C)O)NC(=O)[C@H](CCCCN)NC(=O)[C@@H](Cc2c[nH]c3ccccc23)NC(=O)[C@H](Cc2ccccc2)NC(=O)[C@H](Cc2ccccc2)NC(=O)[C@@H](N)CSSC[C@@H](C(=O)O)NC1=O
5 | 554 nM | > 1000 nM | > 1000 nM | > 1000 nM | > 1000 nM | CC(C)NCc1ccc(C[C@@H]2NC(=O)[C@@H](Cc3c[nH]c4ccccc34)NC(=O)[C@@H]3CCC(=O)NCCC[C@H](NC(=O)[C@H](Cc4ccccc4)NC(=O)[C@H]([C@@H](C)O)NC2=O)C(=O)N[C@@H](CO)C(=O)N[C@H](C(=O)O)CSSC[C@H](NC(=O)[C@@H](N)Cc2ccc(O)cc2)C(=O)N[C@@H](CCCCN)C(=O)N[C@@H](Cc2ccccc2)C(=O)N3)cc1
6 | > 1000 nM | 531 nM | > 1000 nM | > 1000 nM | 229 nM | C[C@@H](O)[C@@H]1NC(=O)[C@H](CCCCN)NC(=O)[C@@H](Cc2c[nH]c3ccccc23)NC(=O)[C@H](Cc2ccccc2)NC(=O)[C@@H](N)CSSC[C@@H](C(=O)O)NC(=O)[C@H](Cc2ccccc2)NC1=O
7 | 18 nM | > 1000 nM | > 1000 nM | > 1000 nM | > 1000 nM | CC(C)NCc1ccc(C[C@@H]2NC(=O)[C@@H](Cc3c[nH]c4ccccc34)NC(=O)[C@@H]3CCC(=O)NCCCC[C@H](NC(=O)[C@H](Cc4ccc(O)cc4)NC(=O)[C@H]([C@@H](C)O)NC2=O)C(=O)N[C@@H](CO)C(=O)N[C@H](C(N)=O)CSSC[C@H](N)C(=O)N[C@@H](CCCCN)C(=O)N[C@@H](Cc2ccccc2)C(=O)N3)cc1
8 | > 1000 nM | > 1000 nM | > 1000 nM | > 1000 nM | > 1000 nM | CC(C)NCc1ccc(C[C@@H]2NC(=O)[C@@H](Cc3c[nH]c4ccccc34)NC(=O)[C@@H](NC(=O)[C@@H](N)Cc3ccccc3)CCC(=O)NCCCC[C@@H](C(=O)N[C@@H](CO)C(=O)O)NC(=O)[C@H](Cc3ccccc3)NC(=O)[C@H]([C@@H](C)O)NC2=O)cc1
9 | 46 nM | > 1000 nM | > 1000 nM | > 1000 nM | 611 nM | CC(C)NCc1ccc(C[C@H]2C(=O)N[C@@H]([C@@H](C)O)C(=O)N[C@@H](Cc3ccc(O)c(I)c3)C(=O)N[C@H]3CCCCCCNC(=O)CC[C@H](NC(=O)[C@H](Cc4ccccc4)NC(=O)[C@H](CCCCN)NC(=O)[C@@H](N)CSSC[C@@H](C(=O)O)NC(=O)[C@H](CO)NC3=O)C(=O)N[C@H](Cc3c[nH]c4ccccc34)C(=O)N2C)cc1
10 | > 1000 nM | > 1000 nM | > 1000 nM | > 1000 nM | > 1000 nM | CC(C)NCc1ccc(C[C@@H]2NC(=O)[C@@H](Cc3c[nH]c4ccccc34)NC(=O)[C@@H]3CCC(=O)NCC(=O)NCC[C@H](NC(=O)[C@H](Cc4ccccc4)NC(=O)[C@H]([C@@H](C)O)NC2=O)C(=O)N[C@@H](CO)C(=O)N[C@H](C(=O)O)CSSC[C@H](NC(=O)[C@@H](N)Cc2ccc(O)cc2)C(=O)N[C@@H](CCCCN)C(=O)N[C@@H](Cc2ccccc2)C(=O)N3)cc1
11 | > 1000 nM | 598 nM | > 1000 nM | > 1000 nM | > 1000 nM | C[C@@H](O)[C@@H]1NC(=O)[C@H](CCCCN)NC(=O)[C@@H](Cc2c[nH]c3ccccc23)NC(=O)[C@H](Cc2ccccc2)NC(=O)[C@H](Cc2ccccc2)NC(=O)[C@@H](N)CSSC[C@@H](C(=O)O)NC1=O
12 | > 1000 nM | > 1000 nM | > 1000 nM | > 1000 nM | > 1000 nM | CC(C)NCc1ccc(C[C@@H]2NC(=O)[C@@H](Cc3c[nH]c4ccccc34)NC(=O)[C@@H]3CC(=O)NC[C@H](NC(=O)[C@H](Cc4ccccc4)NC(=O)[C@H]([C@@H](C)O)NC2=O)C(=O)N[C@@H](CO)C(=O)N[C@H](C(=O)O)CSSC[C@H](NC(=O)[C@@H](N)Cc2ccc(O)cc2)C(=O)N[C@@H](CCCCN)C(=O)N[C@@H](Cc2ccccc2)C(=O)N3)cc1
13 | 208 nM | > 1000 nM | > 1000 nM | > 1000 nM | > 1000 nM | CC(C)NCc1ccc(C[C@@H]2NC(=O)[C@@H](Cc3c[nH]c4ccccc34)NC(=O)[C@H](Cc3ccccc3)NC(=O)[C@@H]3CCC(=O)NCCCC[C@H](NC(=O)[C@H](Cc4ccccc4)NC(=O)[C@H]([C@@H](C)O)NC2=O)C(=O)N[C@@H](CO)C(=O)N[C@H](C(=O)O)CSSC[C@H](NC(=O)[C@@H](N)Cc2ccc(O)cc2)C(=O)N[C@@H](CCCCN)C(=O)N3)cc1
14 | > 1000 nM | > 1000 nM | > 1000 nM | > 1000 nM | > 1000 nM | CC(C)NCc1ccc(C[C@@H]2NC(=O)[C@@H](Cc3c[nH]c4ccccc34)NC(=O)[C@H](Cc3ccccc3)NC(=O)[C@@H]3CC(=O)NC[C@H](NC(=O)[C@H](Cc4ccccc4)NC(=O)[C@H]([C@@H](C)O)NC2=O)C(=O)N[C@@H](CO)C(=O)N[C@H](C(=O)O)CSSC[C@H](NC(=O)[C@@H](N)Cc2ccc(O)cc2)C(=O)N[C@@H](CCCCN)C(=O)N3)cc1
15 | 104 nM | > 1000 nM | > 1000 nM | > 1000 nM | > 1000 nM | CC(C)NCc1ccc(C[C@@H]2NC(=O)[C@@H](Cc3c[nH]c4ccccc34)NC(=O)[C@H](Cc3ccccc3)NC(=O)[C@@H]3CCC(=O)NCC[C@H](NC(=O)[C@H](Cc4ccccc4)NC(=O)[C@H]([C@@H](C)O)NC2=O)C(=O)N[C@@H](CO)C(=O)N[C@H](C(=O)O)CSSC[C@H](NC(=O)[C@@H](N)Cc2ccc(O)cc2)C(=O)N[C@@H](CCCCN)C(=O)N3)cc1
16 | 782 nM | > 1000 nM | > 1000 nM | > 1000 nM | 99 nM | CC(C)NCc1ccc(C[C@@H]2NC(=O)[C@@H](Cc3c[nH]c4ccccc34)NC(=O)[C@@H]3CCC(=O)NCCCCC[C@@H](NC(=O)[C@H](Cc4ccccc4)NC(=O)[C@H]([C@@H](C)O)NC2=O)C(=O)N[C@@H](CO)C(=O)N[C@H](C(=O)O)CSSC[C@H](NC(=O)[C@@H](N)Cc2ccc(O)cc2)C(=O)N[C@@H](CCCCN)C(=O)N[C@@H](Cc2ccccc2)C(=O)N3)cc1
17 | > 1000 nM | > 1000 nM | > 1000 nM | > 1000 nM | > 1000 nM | CC(C)NCc1ccc(C[C@@H]2NC(=O)[C@@H](Cc3c[nH]c4ccccc34)NC(=O)[C@@H]3CCC(=O)NCC[C@H](NC(=O)[C@H]([C@@H](C)O)NC2=O)C(=O)N[C@@H]([C@@H](C)O)C(=O)N[C@@H](CO)C(=O)N[C@H](C(=O)O)CSSC[C@H](NC(=O)[C@@H](N)Cc2ccc(O)cc2)C(=O)N[C@@H](CCCCN)C(=O)N[C@@H](Cc2ccccc2)C(=O)N3)cc1
18 | 167 nM | > 1000 nM | > 1000 nM | > 1000 nM | > 1000 nM | CC(C)NCc1ccc(C[C@@H]2NC(=O)[C@@H](Cc3c[nH]c4ccccc34)NC(=O)[C@@H]3CCC(=O)NCCCC(=O)NCCC[C@H](NC(=O)[C@H](Cc4ccccc4)NC(=O)[C@H]([C@@H](C)O)NC2=O)C(=O)N[C@@H](CO)C(=O)N[C@H](C(=O)O)CSSC[C@H](NC(=O)[C@@H](N)Cc2ccc(O)cc2)C(=O)N[C@@H](CCCCN)C(=O)N[C@@H](Cc2ccccc2)C(=O)N3)cc1
19 | 620 nM | > 1000 nM | > 1000 nM | > 1000 nM | 215 nM | CC(C)NCc1ccc(C[C@H]2C(=O)N[C@@H]([C@@H](C)O)C(=O)N[C@@H](Cc3ccc(O)c(I)c3)C(=O)N[C@@H]3CCCCCCNC(=O)CC[C@H](NC(=O)[C@H](Cc4ccccc4)NC(=O)[C@H](CCCCN)NC(=O)[C@@H](N)CSSC[C@@H](C(=O)O)NC(=O)[C@H](CO)NC3=O)C(=O)N[C@H](Cc3c[nH]c4ccccc34)C(=O)N2C)cc1
